Tests used:
Assay type in all cases: functional, cell-based
[1] = biological target: Metabotropic glutamate receptor 2 (Rattus norvegicus, UniProt P31421); assay: Activity at rat mGluR2 receptor measured as intracellular calcium concentration in HEK293 cells
Method in brief: (§1)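 HEK293 cells were transfected with the indicated receptor, seeded on polyornithine-coated plates and cultured 24 h. Fluorescence (ex 485/em 525 nm) was read every 1.5 s for 60 s after compound addition. Agonism was scored versus basal signal. Dose–response curves were fitted; means of three experiments in triplicate.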

[2] = biological target: Metabotropic glutamate receptor 4 (Rattus norvegicus, UniProt P31423); assay: (§2) Activity at rat mGluR4 receptor measured as intracellular calcium concentration in HEK293 cells; method in brief: as §1
Chain of Metabotropic glutamate receptor 4 (P31423 whole entry): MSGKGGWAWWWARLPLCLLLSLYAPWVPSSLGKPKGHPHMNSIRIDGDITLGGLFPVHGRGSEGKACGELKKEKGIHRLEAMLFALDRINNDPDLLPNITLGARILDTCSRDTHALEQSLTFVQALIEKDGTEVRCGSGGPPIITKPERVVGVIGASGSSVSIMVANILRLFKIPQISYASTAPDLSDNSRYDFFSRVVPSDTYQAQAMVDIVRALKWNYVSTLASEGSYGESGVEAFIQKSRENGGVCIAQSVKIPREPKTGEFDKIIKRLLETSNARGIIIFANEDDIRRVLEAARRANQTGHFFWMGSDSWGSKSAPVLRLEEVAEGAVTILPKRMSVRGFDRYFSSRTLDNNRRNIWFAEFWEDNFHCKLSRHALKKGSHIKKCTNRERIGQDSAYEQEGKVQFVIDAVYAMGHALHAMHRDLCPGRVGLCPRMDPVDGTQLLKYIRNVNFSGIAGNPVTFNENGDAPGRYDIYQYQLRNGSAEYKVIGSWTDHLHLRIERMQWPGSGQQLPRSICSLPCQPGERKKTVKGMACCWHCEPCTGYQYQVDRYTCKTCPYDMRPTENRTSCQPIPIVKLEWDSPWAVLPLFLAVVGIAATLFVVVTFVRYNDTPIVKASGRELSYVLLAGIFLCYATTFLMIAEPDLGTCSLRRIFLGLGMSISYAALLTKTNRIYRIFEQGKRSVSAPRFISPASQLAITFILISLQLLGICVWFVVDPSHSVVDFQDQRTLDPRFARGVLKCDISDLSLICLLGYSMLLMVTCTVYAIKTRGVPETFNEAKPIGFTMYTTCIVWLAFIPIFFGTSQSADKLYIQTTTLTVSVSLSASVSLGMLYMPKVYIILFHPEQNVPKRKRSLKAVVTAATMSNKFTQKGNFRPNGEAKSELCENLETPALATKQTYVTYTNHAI

[3] = biological target: Metabotropic glutamate receptor 5 (Rattus norvegicus, UniProt P31424); assay: Activity at rat mGluR5 receptor measured as intracellular calcium concentration in HEK293 cells; method in brief: as §1
Chain of Metabotropic glutamate receptor 5 (P31424 whole entry): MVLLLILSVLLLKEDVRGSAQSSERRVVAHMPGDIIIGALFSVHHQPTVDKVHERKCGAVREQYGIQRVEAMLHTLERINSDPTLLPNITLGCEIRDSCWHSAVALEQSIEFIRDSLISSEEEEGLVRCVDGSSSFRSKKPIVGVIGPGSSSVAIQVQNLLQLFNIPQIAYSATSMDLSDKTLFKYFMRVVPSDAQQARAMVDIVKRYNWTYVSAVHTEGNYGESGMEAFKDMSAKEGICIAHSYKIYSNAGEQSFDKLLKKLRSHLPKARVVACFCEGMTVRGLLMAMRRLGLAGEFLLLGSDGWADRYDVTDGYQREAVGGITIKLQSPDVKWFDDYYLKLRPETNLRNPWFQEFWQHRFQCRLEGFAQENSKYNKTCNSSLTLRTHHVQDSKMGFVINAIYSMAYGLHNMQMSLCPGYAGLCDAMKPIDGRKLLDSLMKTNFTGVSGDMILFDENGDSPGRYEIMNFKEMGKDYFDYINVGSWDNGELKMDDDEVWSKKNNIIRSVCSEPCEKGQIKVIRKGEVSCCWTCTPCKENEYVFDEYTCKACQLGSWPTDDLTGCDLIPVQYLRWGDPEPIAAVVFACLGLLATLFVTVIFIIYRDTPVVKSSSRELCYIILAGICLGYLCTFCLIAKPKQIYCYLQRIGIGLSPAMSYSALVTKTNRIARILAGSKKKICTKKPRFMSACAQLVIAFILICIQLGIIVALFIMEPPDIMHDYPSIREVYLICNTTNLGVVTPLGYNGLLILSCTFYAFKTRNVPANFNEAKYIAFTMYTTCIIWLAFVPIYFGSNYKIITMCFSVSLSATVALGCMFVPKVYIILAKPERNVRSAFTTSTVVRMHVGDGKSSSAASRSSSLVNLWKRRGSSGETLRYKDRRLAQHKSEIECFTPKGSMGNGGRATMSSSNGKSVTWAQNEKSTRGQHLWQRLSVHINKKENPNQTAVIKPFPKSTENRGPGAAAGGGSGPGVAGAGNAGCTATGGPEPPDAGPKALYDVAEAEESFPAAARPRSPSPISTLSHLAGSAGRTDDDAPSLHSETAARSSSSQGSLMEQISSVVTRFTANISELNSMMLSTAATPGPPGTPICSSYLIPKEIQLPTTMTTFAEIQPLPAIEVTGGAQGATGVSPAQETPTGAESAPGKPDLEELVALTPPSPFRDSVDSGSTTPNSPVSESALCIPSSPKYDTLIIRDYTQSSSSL

[4] = biological target: Metabotropic glutamate receptor 6 (Rattus norvegicus, UniProt P35349); assay: Activity at rat mGluR6 receptor measured as intracellular calcium concentration in HEK293 cells; method in brief: as §1
Chain of Metabotropic glutamate receptor 6 (P35349 whole entry): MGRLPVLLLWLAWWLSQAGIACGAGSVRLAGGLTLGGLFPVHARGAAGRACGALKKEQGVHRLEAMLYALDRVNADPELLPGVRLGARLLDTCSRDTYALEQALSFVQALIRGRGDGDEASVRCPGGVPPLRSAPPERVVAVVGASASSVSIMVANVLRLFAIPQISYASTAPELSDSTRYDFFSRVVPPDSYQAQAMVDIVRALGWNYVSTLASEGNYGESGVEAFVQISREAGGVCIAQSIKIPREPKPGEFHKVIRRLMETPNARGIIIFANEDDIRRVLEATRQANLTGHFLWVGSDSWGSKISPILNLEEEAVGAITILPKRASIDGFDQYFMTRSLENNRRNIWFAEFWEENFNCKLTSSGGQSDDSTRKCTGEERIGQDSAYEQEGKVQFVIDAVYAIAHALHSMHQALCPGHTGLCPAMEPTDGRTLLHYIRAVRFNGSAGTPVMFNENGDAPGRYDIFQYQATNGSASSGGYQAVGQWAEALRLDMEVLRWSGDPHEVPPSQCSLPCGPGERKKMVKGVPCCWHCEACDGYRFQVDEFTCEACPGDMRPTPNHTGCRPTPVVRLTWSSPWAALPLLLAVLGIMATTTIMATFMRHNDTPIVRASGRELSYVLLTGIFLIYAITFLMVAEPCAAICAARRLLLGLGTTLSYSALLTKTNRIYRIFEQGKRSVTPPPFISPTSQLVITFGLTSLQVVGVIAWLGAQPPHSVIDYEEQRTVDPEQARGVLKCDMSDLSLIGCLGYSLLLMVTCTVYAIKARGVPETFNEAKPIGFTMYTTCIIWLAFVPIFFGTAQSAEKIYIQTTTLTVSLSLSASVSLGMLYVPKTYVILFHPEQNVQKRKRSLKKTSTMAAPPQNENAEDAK

[5] = biological target: Metabotropic glutamate receptor 8 (Rattus norvegicus, UniProt P70579); assay: (§3) Activity at rat mGluR8 receptor measured as intracellular calcium concentration in HEK293 cells; method in brief: as §1
Chain of Metabotropic glutamate receptor 8 (P70579 whole entry): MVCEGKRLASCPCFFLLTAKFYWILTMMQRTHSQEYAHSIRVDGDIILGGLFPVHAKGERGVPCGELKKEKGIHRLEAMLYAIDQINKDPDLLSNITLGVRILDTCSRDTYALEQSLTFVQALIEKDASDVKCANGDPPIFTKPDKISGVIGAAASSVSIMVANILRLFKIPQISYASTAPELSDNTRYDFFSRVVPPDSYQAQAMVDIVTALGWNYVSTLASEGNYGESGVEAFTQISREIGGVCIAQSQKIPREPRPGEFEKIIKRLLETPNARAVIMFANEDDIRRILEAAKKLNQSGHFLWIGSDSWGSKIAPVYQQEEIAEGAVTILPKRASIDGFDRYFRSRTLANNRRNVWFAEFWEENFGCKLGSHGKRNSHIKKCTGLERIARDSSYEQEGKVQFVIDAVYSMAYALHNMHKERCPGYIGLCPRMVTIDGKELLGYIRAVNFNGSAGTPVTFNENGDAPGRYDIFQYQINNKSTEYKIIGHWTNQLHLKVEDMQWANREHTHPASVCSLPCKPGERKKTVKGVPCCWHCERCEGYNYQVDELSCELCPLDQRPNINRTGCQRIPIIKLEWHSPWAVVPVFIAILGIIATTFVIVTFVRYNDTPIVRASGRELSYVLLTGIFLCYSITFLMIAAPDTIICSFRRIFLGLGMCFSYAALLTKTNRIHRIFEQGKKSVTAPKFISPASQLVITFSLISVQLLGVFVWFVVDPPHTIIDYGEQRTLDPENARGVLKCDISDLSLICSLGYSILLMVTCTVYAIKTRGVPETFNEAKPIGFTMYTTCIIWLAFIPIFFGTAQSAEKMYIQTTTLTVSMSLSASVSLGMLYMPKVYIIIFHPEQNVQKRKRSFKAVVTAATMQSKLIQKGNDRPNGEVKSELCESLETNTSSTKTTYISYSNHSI

[6] = biological target: Metabotropic glutamate receptor 4 (Rattus norvegicus) (UniProt P31423); assay: Activity at rat mGluR4 receptor measured as intracellular calcium concentration in HEK293 cells relative to glutamate
Chain of Metabotropic glutamate receptor 4 (Rattus norvegicus) (P31423 whole entry): as the sequence (P31423 whole entry) above

[7] = biological target: Metabotropic glutamate receptor 8 (Rattus norvegicus) (UniProt P70579); assay: Activity at rat mGluR8 receptor measured as intracellular calcium concentration in HEK293 cells relative to glutamate
Chain of Metabotropic glutamate receptor 8 (Rattus norvegicus) (P70579 whole entry): as the sequence (P70579 whole entry) above

[8] = biological target: Metabotropic glutamate receptor 4 (Rattus norvegicus) (UniProt P31423); assay: Activity against rat mGluR4 receptor measured as intracellular calcium concentration in HEK293 cells at 450 uM; conditions: filed as agonist
[9] = biological target: Metabotropic glutamate receptor 8 (Rattus norvegicus) (UniProt P70579); assay: as §3; conditions: filed as partial agonist; method in brief: as §1
[10] = biological target: Metabotropic glutamate receptor 4 (Rattus norvegicus) (UniProt P31423); assay: as §2; conditions: filed as agonist; method in brief: as §1
[11] = biological target: Metabotropic glutamate receptor 1 (Rattus norvegicus, UniProt P23385); assay: Activity at rat mGluR1 receptor measured as intracellular calcium concentration in HEK293 cells; method in brief: as §1
[12] = biological target: Metabotropic glutamate receptor 7 (Rattus norvegicus, UniProt P35400); assay: Activity at rat mGluR7 receptor measured as intracellular calcium concentration in HEK293 cells; method in brief: as §1

Chain of Metabotropic glutamate receptor 2 (P31421 whole entry): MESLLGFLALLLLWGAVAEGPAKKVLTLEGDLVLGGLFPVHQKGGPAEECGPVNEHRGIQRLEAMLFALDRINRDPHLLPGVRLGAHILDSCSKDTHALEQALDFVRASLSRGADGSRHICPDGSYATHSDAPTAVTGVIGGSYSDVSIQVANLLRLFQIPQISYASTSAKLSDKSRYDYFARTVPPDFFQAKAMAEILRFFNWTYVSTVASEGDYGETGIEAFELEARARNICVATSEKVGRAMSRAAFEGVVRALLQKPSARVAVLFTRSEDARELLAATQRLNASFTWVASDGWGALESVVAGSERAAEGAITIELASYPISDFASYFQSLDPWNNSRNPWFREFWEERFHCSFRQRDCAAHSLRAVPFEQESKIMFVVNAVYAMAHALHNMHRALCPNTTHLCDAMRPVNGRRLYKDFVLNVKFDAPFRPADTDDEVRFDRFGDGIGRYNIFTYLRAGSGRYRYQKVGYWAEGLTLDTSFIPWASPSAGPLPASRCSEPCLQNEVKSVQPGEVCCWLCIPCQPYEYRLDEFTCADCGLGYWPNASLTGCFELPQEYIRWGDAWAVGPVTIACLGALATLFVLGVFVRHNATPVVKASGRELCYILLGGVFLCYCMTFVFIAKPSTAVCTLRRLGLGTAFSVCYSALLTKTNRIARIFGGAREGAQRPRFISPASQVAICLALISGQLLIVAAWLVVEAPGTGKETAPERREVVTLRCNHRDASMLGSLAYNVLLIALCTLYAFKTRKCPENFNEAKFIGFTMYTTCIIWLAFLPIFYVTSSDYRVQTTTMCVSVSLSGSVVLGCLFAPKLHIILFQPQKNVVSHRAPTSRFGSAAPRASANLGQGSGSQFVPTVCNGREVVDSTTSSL

Question: How did the EC50 [1] turn out when `N[C@@]1(C(=O)O)C[C@@H](C(=O)O)N(C(=O)/C=C/C(=O)O)C1` was run?
Answer: > 5000 µM

Question: And the EC50 [2]?
Answer: 48.3 µM

Question: What about the EC50 [3] of the same compound?
Answer: > 5000 µM

Question: What about the EC50 [4] of the same compound?
Answer: 378 µM

Question: What about the EC50 [5] of the same compound?
Answer: 56.2 µM

Question: What about the Emax [6] of the same compound?
Answer: 75%

Question: And the Emax [7]?
Answer: 36%

Question: And the Activity [8]?
Answer: Agonist

Question: What about the Activity [9] of the same compound?
Answer: Partial agonist

Question: What about the Activity [10] of the same compound?
Answer: Agonist

Question: And the EC50 [11]?
Answer: > 5000 µM

Question: How did the EC50 [1] turn out when `N[C@@]1(C(=O)O)C[C@H](C(=O)O)[C@H](C(=O)O)C1` was run?
Answer: > 1000 µM

Question: What about the EC50 [2] of the same compound?
Answer: 7.2 µM

Question: And the EC50 [3]?
Answer: > 1000 µM

Question: And the EC50 [4]?
Answer: 18.4 µM

Question: What about the EC50 [12] of the same compound?
Answer: 1200 µM

Question: What about the EC50 [5] of the same compound?
Answer: 10.1 µM

Reference: ChEMBL document CHEMBL1137262, “Design and synthesis of APTCs (aminopyrrolidinetricarboxylic acids): identification of a new group III metabotropic glutamate receptor selective agonist” (Bioorg Med Chem Lett, 2006)
